Experimental data taken from ChEMBL document CHEMBL2086283, “Novel 4-aminoquinoline-pyrimidine based hybrids with improved in vitro and in vivo antimalarial activity” (ACS Med Chem Lett, 2012).
Active and inactive are the calls of the source. The rule behind the calls is not given here.

What was measured:
[1] = Selectivity index, ratio of IC50 for african green monkey Vero cells to IC50 for chloroquine-sensitive Plasmodium falciparum D6; format: toxicity, cell-based; conditions: read-out: Ratio IC50
In short: (§1)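 SI is the IC50 for cytotoxicity to Vero cells (monkey kidney fibroblasts) divided by the antimalarial IC50 against the named P. falciparum clone. Cytotoxicity was tested up to 60 μM.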

[2] = Selectivity index, ratio of IC50 for african green monkey Vero cells to IC50 for chloroquine-resistant Plasmodium falciparum W2; format: toxicity, cell-based; conditions: read-out: Ratio IC50; in short: as §1
Plasmodium falciparum [3] = test: Ratio of artemesin IC50 to compound IC50 for chloroquine-sensitive Plasmodium falciparum D6; format: functional
Plasmodium falciparum [4] = test: Antiplasmodial activity against chloroquine-resistant Plasmodium falciparum W2 infected in red blood cells after 72 hrs by parasitic LDH assay; format: functional, organism-based; conditions: W2, 72 h
Plasmodium falciparum [5] = test: Ratio of chloroquine IC50 to compound IC50 for chloroquine-resistant Plasmodium falciparum W2; format: functional
Plasmodium falciparum [6] = test: Antiplasmodial activity against chloroquine-sensitive Plasmodium falciparum D6 infected in red blood cells after 72 hrs by parasitic LDH assay; format: functional, organism-based; conditions: D6, 72 h
Plasmodium falciparum [7] = test: Ratio of chloroquine IC50 to compound IC50 for chloroquine-sensitive Plasmodium falciparum D6; format: functional
Vero [8] = test: Cytotoxicity against african green monkey Vero cells after 48 hrs by neutral red assay; format: cell-based; conditions: chlorocebus sabaeus
In short: (§2)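 Mammalian cell cytotoxicity was measured as IC50 in Vero (monkey kidney fibroblasts), LLC-PK11 (pig kidney epithelial) and HepG2 (human hepatoma) cells. The highest concentration tested was 60 μM. Values are the mean of two independent experiments ± SD.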

[9] = Cytotoxicity against pig LLC-PK11 cells after 48 hrs by neutral red assay; format: cell-based; conditions: Sus scrofa, LLC-PK11, 48 h; in short: as §2
HepG2 [10] = test: Cytotoxicity against human HepG2 cells after 48 hrs by neutral red assay; format: cell-based; conditions: HepG2, 48 h; in short: as §2
Mus musculus [11] = test: Toxicity in mouse infected with Plasmodium berghei assessed as host survival at 3.3 mg/kg, po administered QD for 3 days measured on day 28; format: organism-based; design: dose 3.3 mg/kg, route oral; conditions: in vivo, 72 h
Plasmodium berghei [12] = test: Antimalarial activity against Plasmodium berghei infected in mouse assessed as suppression in parasitemia at 30 mg/kg, po administered QD for 3 days measured on day 7 relative to control; format: functional
In short: (§3)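 P. berghei-infected mice, 5 per group, dosed by oral gavage once daily on days 0, 1 and 2 postinfection, with a vehicle control arm. Mice were followed to day 28 postinfection for apparent toxicity, parasitemia and survival. Parasitemia suppression is expressed against mean vehicle-control parasitemia set as 100%, and cure is the number cured per 5 mice.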

Plasmodium berghei [13] = test: Antimalarial activity Plasmodium berghei infected in mouse assessed as mean survival time at 3.3 mg/kg, po administered QD for 3 days (reference value: 15.2 days); format: functional
Plasmodium berghei [14] = test: Antimalarial activity Plasmodium berghei infected in mouse assessed as cure from infection at 3.3 mg/kg, po administered QD for 3 days measured on day 28; format: functional, organism-based; design: dose 3.3 mg/kg; in short: as §3
Mus musculus [15] = test: Toxicity in mouse infected with Plasmodium berghei assessed as host survival at 10 mg/kg, po administered QD for 3 days measured on day 28; format: organism-based; design: dose 10 mg/kg, route oral; conditions: in vivo, 72 h
[16] = Cytotoxicity against pig LLC-PK11 cells up to 60 uM after 48 hrs by neutral red assay; format: cell-based, Sus scrofa; conditions: llc-pk11, 48 h; in short: as §2
Plasmodium berghei [17] = test: Antimalarial activity against Plasmodium berghei infected in mouse assessed as suppression in parasitemia at 10 mg/kg, po administered QD for 3 days measured on day 5 relative to control; format: functional; in short: as §3
Plasmodium berghei [18] = test: Antimalarial activity Plasmodium berghei infected in mouse assessed as cure from infection at 30 mg/kg, po administered QD for 3 days measured on day 28; format: functional; in short: as §3
Plasmodium berghei [19] = test: Antimalarial activity Plasmodium berghei infected in mouse assessed as mean survival time at 30 mg/kg, po administered QD for 3 days (reference value: 15.2 days); format: functional
HepG2 [20] = test: Cytotoxicity against human HepG2 cells up to 60 uM after 48 hrs by neutral red assay; format: cell-based; conditions: hepg2, 48 h; in short: as §2
Plasmodium berghei [21] = test: Antimalarial activity Plasmodium berghei infected in mouse assessed as mean survival time at 10 mg/kg, po administered QD for 3 days (reference value: 15.2 days); format: functional
Plasmodium berghei [22] = test: Antimalarial activity against Plasmodium berghei infected in mouse assessed as suppression in parasitemia at 10 mg/kg, po administered QD for 3 days measured on day 7 relative to control; format: functional; in short: as §3
Plasmodium berghei [23] = test: Antimalarial activity against Plasmodium berghei infected in mouse assessed as suppression in parasitemia at 3.3 mg/kg, po administered QD for 3 days measured on day 7 relative to control; format: functional; in short: as §3
Plasmodium berghei [24] = test: Antimalarial activity Plasmodium berghei infected in mouse assessed as cure from infection at 10 mg/kg, po administered QD for 3 days measured on day 28; format: functional, organism-based; design: dose 10 mg/kg; in short: as §3
Plasmodium berghei [25] = test: Antimalarial activity against Plasmodium berghei infected in mouse assessed as suppression in parasitemia at 3.3 mg/kg, po administered QD for 3 days measured on day 5 relative to control; format: functional; in short: as §3
Plasmodium berghei [26] = test: Antimalarial activity against Plasmodium berghei infected in mouse assessed as suppression in parasitemia at 30 mg/kg, po administered QD for 3 days measured on day 5 relative to control; format: functional; in short: as §3
Vero [27] = test: Cytotoxicity against african green monkey Vero cells up to 60 uM after 48 hrs by neutral red assay; format: cell-based; conditions: chlorocebus sabaeus; in short: as §2
Mus musculus [28] = test: Toxicity in mouse infected with Plasmodium berghei assessed as host survival at 30 mg/kg, po administered QD for 3 days measured on day 28; format: organism-based; design: dose 30 mg/kg, route oral; conditions: in vivo, 72 h

Compound	selectivity ratio [1]	selectivity ratio [2]	IC50 (Plasmodium falciparum [4])	Ratio IC50 (Plasmodium falciparum [5])	IC50 (Plasmodium falciparum [6])	IC50 (Vero [8])	IC50 [9]	IC50 (HepG2 [10])	Activity [16]	Activity (HepG2 [20])	Activity (Vero [27])	other results
Cc1cc(NCCCCCCNc2ccnc3cc(Cl)ccc23)nc(N2CCN(C)CC2)n1	1480	650	0.016 µM	6	0.007 µM	10.4 µM	7.2 µM	6.3 µM	–	–	–	Ratio IC50 (Plasmodium falciparum [3]): 2; Ratio IC50 (Plasmodium falciparum [7]): 6
Cc1cc(NCCNc2ccnc3cc(Cl)ccc23)nc(N2CCN(C)CC2)n1	> 12000	> 2000	0.03 µM	6	0.005 µM	–	–	–	Non-toxic	Non-toxic	Non-toxic	Activity (Mus musculus [11]): Toxic; Activity (Plasmodium berghei [12]): 100%; MST (Plasmodium berghei [13]): 19.2 days; Activity (Plasmodium berghei [14]): inactive; Activity (Mus musculus [15]): Toxic; Ratio IC50 (Plasmodium falciparum [3]): 2; Activity (Plasmodium berghei [17]): 97%; Activity (Plasmodium berghei [18]): 80%; MST (Plasmodium berghei [19]): 28 days; Ratio IC50 (Plasmodium falciparum [7]): 6; MST (Plasmodium berghei [21]): 21.4 days; Activity (Plasmodium berghei [22]): 2%; Activity (Plasmodium berghei [23]): 35.2%; Activity (Plasmodium berghei [24]): inactive; Activity (Plasmodium berghei [25]): 23.5%; Activity (Plasmodium berghei [26]): 100%; Activity (Mus musculus [28]): Non-toxic
Cc1cc(Cl)nc(NCCCCNc2ccnc3cc(Cl)ccc23)n1	> 353	> 94	0.64 µM	–	0.17 µM	–	–	46.4 µM	Non-toxic	–	Non-toxic	–
Cc1cc(NCCCCNc2ccnc3cc(Cl)ccc23)nc(N2CCN(C)CC2)n1	> 3000	> 3000	0.02 µM	6	0.02 µM	–	34.6 µM	29.5 µM	–	–	Non-toxic	–
Cc1cc(Cl)nc(NCCNc2ccnc3cc(Cl)ccc23)n1	205	53.1	0.81 µM	–	0.21 µM	43 µM	42.3 µM	43 µM	–	–	–	–
Cc1cc(NCCCNc2ccnc3cc(Cl)ccc23)nc(N2CCN(C)CC2)n1	> 8570	> 1000	0.06 µM	6	0.007 µM	–	34.6 µM	26.7 µM	–	–	Non-toxic	Ratio IC50 (Plasmodium falciparum [3]): 2; Ratio IC50 (Plasmodium falciparum [7]): 6
Cc1cc(Cl)nc(NCCCCCCNc2ccnc3cc(Cl)ccc23)n1	353	85.2	0.58 µM	–	0.14 µM	49.4 µM	24 µM	8.1 µM	–	–	–	–
Cc1cc(NCCCNc2ccnc3cc(Cl)ccc23)nc(N2CCCCC2)n1	> 3000	> 285	0.21 µM	–	0.02 µM	–	–	–	Non-toxic	Non-toxic	Non-toxic	–
Cc1cc(NCCCCNc2ccnc3cc(Cl)ccc23)nc(Cl)n1	> 500	> 88	0.68 µM	–	0.12 µM	–	–	–	Non-toxic	Non-toxic	Non-toxic	–
Cc1cc(Cl)nc(NCCCNc2ccnc3cc(Cl)ccc23)n1	> 250	> 51.3	1.17 µM	–	0.24 µM	–	–	–	Non-toxic	Non-toxic	Non-toxic	–
CCN1CCN(c2nc(C)cc(NCCCNc3ccnc4cc(Cl)ccc34)n2)CC1	> 10000	> 1000	0.06 µM	6	0.006 µM	–	–	–	Non-toxic	Non-toxic	Non-toxic	Activity (Mus musculus [11]): Toxic; Activity (Plasmodium berghei [12]): 100%; MST (Plasmodium berghei [13]): 20.2 days; Activity (Plasmodium berghei [14]): inactive; Activity (Mus musculus [15]): Toxic; Ratio IC50 (Plasmodium falciparum [3]): 2; Activity (Plasmodium berghei [17]): 73.9%; Activity (Plasmodium berghei [18]): 20%; MST (Plasmodium berghei [19]): 27.2 days; Ratio IC50 (Plasmodium falciparum [7]): 6; MST (Plasmodium berghei [21]): 15.2 days; Activity (Plasmodium berghei [22]): 27.1%; Activity (Plasmodium berghei [23]): 19.1%; Activity (Plasmodium berghei [24]): inactive; Activity (Plasmodium berghei [25]): 20.1%; Activity (Plasmodium berghei [26]): 100%; Activity (Mus musculus [28]): Non-toxic
Cc1cc(NCCNc2ccnc3cc(Cl)ccc23)nc(N2CCOCC2)n1	> 3000	> 444	0.14 µM	–	0.02 µM	–	–	–	Non-toxic	Non-toxic	Non-toxic	–
Cc1cc(NCCCNc2ccnc3cc(Cl)ccc23)nc(Cl)n1	> 184	> 85	0.7 µM	–	0.33 µM	–	–	–	Non-toxic	Non-toxic	Non-toxic	–
CCN1CCN(c2nc(C)cc(NCCCCNc3ccnc4cc(Cl)ccc34)n2)CC1	1620	1620	0.02 µM	6	0.02 µM	32.4 µM	10.7 µM	15.4 µM	–	–	–	–
Cc1cc(NCCNc2ccnc3cc(Cl)ccc23)nc(Cl)n1	> 370	> 120	0.5 µM	–	0.16 µM	–	–	–	Non-toxic	Non-toxic	Non-toxic	–
C[C@@H]1CC[C@H]2[C@@H](C)C(=O)O[C@@H]3O[C@@]4(C)CC[C@@H]1[C@]32OO4 [ARTEMISININ]	–	–	–	–	–	–	–	–	Non-toxic	Non-toxic	Non-toxic	–
Cc1cc(NCCCCCCNc2ccnc3cc(Cl)ccc23)nc(N2CCOCC2)n1	503	107	0.14 µM	–	0.03 µM	15.1 µM	11.1 µM	6.4 µM	–	–	–	–
Cc1cc(NCCCNc2ccnc3cc(Cl)ccc23)nc(N2CCOCC2)n1	> 3000	> 1200	0.05 µM	6	0.02 µM	–	35.7 µM	26.2 µM	–	–	Non-toxic	–
COc1cccc2c1C(=O)c1c(O)c3c(c(O)c1C2=O)C[C@@](O)(C(=O)CO)C[C@@H]3O[C@H]1C[C@H](N)[C@H](O)[C@H](C)O1 [DOXORUBICIN]	–	–	–	–	–	8.6 µM	1.05 µM	1 µM	–	–	–	–
Cc1cc(NCCCCCCNc2ccnc3cc(Cl)ccc23)nc(N2CCCCC2)n1	146	88	0.1 µM	–	0.06 µM	8.8 µM	6.3 µM	6.4 µM	–	–	–	–
Cc1cc(NCCCCCCNc2ccnc3cc(Cl)ccc23)nc(Cl)n1	74.3	60.6	0.54 µM	–	0.44 µM	32.7 µM	15.8 µM	9.1 µM	–	–	–	–
Cc1cc(NCCCCNc2ccnc3cc(Cl)ccc23)nc(N2CCCCC2)n1	> 3000	> 666	0.09 µM	6	0.02 µM	–	–	–	Non-toxic	Non-toxic	Non-toxic	–
